Measurements from publication PMC7269016 (The Journal of investigative dermatology, 2018).
pIC50: −log10 of the molar value. “Also recorded” adds a separate entry of the source.

Legend:
p38γ = target: T1, p38γ (Homo sapiens, UniProt P53778); assay: ADP-Glo in vitro kinase assay; format: biochemical; conditions: for inhibition of p38γ kinase activity (in words): cell-free ADP-Glo, 1 μmol/L and 10 μmol/L, Figure 5c
T1 sequence (P53778 1-367): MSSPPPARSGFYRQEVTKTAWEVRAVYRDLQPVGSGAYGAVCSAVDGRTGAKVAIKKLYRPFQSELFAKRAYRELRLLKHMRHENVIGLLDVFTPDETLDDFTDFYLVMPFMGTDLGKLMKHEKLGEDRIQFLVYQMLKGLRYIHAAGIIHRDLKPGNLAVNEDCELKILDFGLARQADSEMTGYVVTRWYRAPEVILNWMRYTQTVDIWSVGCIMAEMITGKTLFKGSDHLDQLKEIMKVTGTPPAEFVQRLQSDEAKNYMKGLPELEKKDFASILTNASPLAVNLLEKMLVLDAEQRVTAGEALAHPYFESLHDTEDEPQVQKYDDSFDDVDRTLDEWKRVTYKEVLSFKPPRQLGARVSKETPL

Hut78 cells = format: cell-based, human; conditions: for reduction of Hut78 cell viability (in words): Figure 5a
CTCL cells = assay: Cell killing of CTCL cells; format: cell-based; conditions: Homo sapiens, read-out: IC50 for cell killing on the CTCL cells
Procedure, shortened: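 Hut78, HH and H9 CTCL cell lines were exposed to varying concentrations of test compound for 72 hours. Viability was read by CellTiterGlo and normalized to DMSO control. IC50 was derived from dose-response data. There were three independent experiments, each averaged from triplicates.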

pIC50 (p38γ) | Compound | inhibition of p38γ kinase activity (in words) (p38γ) | influence on viability of Hut78 cells (in words) (Hut78 cells; up to approximately 10 μmol/L, 72 hours) | reduction of Hut78 cell viability (in words) (Hut78 cells) | pIC50 (CTCL cells)
– | Cc1nc(NC(=O)N2CCC[C@H]2C(N)=O)sc1-c1csc(C(C)(C)C)n1 [A66] | no inhibitory kinase activities against p38γ; also recorded: does not inhibit in vitro activity of p38γ | no influence on the viability of Hut78 cells; also recorded: does not affect cell viability | – | –
– | CS(=O)(=O)N1CCN(Cc2cc3nc(-c4cccc5[nH]ncc45)nc(N4CCOCC4)c3s2)CC1 [GDC0941] | no inhibitory kinase activities against p38γ | – | only modest reduction of cell viability | –
– | Cn1c(=O)n(-c2ccc(C(C)(C)C#N)cc2)c2c3cc(-c4cnc5ccccc5c4)ccc3ncc21 [BEZ235] | no inhibitory kinase activities against p38γ | – | only modest reduction of cell viability | –
< 3.90 | Cc1ccc(=O)n(-c2ccccc2)c1 [pirfenidone] | – | – | – | < 3.90
